The values below come from the array DNA melting data of Ke et al. (doi:10.1101/2024.01.08.574731).

Data set [1] can be described thus: folding enthalpy; higher = less favourable; fluorescence melt of hairpins on a sequencing array, two-state fit. Particulars: sodium 0.088 M. In a few lines:
(§1)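 Folding enthalpy and melting temperature were estimated with bootstrapped two-state fits and combined across four replicates by inverse-variance weighting, with fitted temperatures raised by 9.35 °C to match UV melts. The data were Cy3 fluorescence of library hairpins, with annealed Cy3 and quencher oligos, on a sequenced MiSeq flow cell in 50 mM Na-HEPES pH 8.0, 25 mM NaCl, imaged in 2.5 °C steps up to 60 °C and normalised to pre-quench Cy3 and control constructs.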

Data set [2] in a line: melting temperature; fluorescence melt of hairpins on a sequencing array, two-state fit, raised by 9.35 °C to match UV melts. Particulars: sodium 0.088 M. In a few lines:
as §1

For the sequence GCCTTGCGAAAGCATAGC ((..(((....)))..)), in data set [1], the folding enthalpy was -40.5 kJ/mol. Further, the Tm in data set [2] was 50.8 °C.

With GCCTTGCGAAAGCCATGC ((.(.((....)).).)), the folding enthalpy in data set [1] was -15.3 kJ/mol. For the same sequence, the Tm in data set [2] was 27 °C.

As to GCCTTGCGAAAGCCTGGC (((..((....))..))), the folding enthalpy in data set [1] is -78.1 kJ/mol. In data set [2], the Tm was 53.9 °C.

Turning to GCCTTGCGAAAGCGAAGC ((.(.((....)).).)), the folding enthalpy in data set [1] was -33.5 kJ/mol. Moreover, the Tm in data set [2] was determined as 45 °C.

On to GCCTTGCGAAAGCGCGGC (((..((....))..))), for which the folding enthalpy in data set [1] was -75.1 kJ/mol. For the same sequence, the Tm in data set [2] worked out at 57.1 °C.

For GCCTTGCGAAAGCTACGC ((.(.((....)).).)), the folding enthalpy in data set [1] is -42.6 kJ/mol. Also, the Tm in data set [2] amounted to 46.3 °C.

In the case of GCCTTGCGAAAGCTTGGC (((..((....))..))), in data set [1], the folding enthalpy is -87.6 kJ/mol. The Tm in data set [2] worked out at 60 °C.

Consider GCCTTGGGAAACCAGGGC (((.(((....))).))), for which, in data set [1], the folding enthalpy is -196 kJ/mol. In addition, the Tm in data set [2] turned out to be 52.7 °C.

As to GCCTTGGGAAACCGAGGC ((((.((....)).)))), the folding enthalpy in data set [1] is -167 kJ/mol. Besides, in data set [2], the Tm is 56.6 °C.

As for GCCTTTCGAAAGAATGGC (((.(((....))).))), the folding enthalpy in data set [1] was -178 kJ/mol. Besides, in data set [2], the Tm turned out to be 53 °C.

GCGAAAACTCGC ((((....)))): the folding enthalpy in data set [1] was -54.9 kJ/mol. The Tm in data set [2] was found to be 41.7 °C.

For the sequence GCGAAACGTCGC ((((....)))), the folding enthalpy in data set [1] is -81.6 kJ/mol. Also, the Tm in data set [2] was determined as 47.8 °C.

Consider GCGAAAGGTCGC ((((....)))), for which the folding enthalpy in data set [1] is -59.2 kJ/mol. Besides, in data set [2], the Tm came out at 41.4 °C.

With GCGAAAGTTCGC ((((....)))), in data set [1], the folding enthalpy is -82 kJ/mol. Besides, in data set [2], the Tm came to 47.2 °C.

As to GCGAAATGTCGC ((((....)))), the folding enthalpy in data set [1] is -77.9 kJ/mol. In data set [2], the Tm came out at 44.8 °C.

On to GCGAAATTTCGC ((((....)))), for which, in data set [1], the folding enthalpy was -178 kJ/mol. For the same sequence, the Tm in data set [2] turned out to be 51.7 °C.

Turning to GCGAACACTCGC ((((....)))), in data set [1], the folding enthalpy was -98.2 kJ/mol. In data set [2], the Tm stood at 45 °C.

With GCGAACCGAAAGGTCGC (((.(((....)))))), the folding enthalpy in data set [1] was -133 kJ/mol. Further, in data set [2], the Tm turned out to be 67.5 °C.

As to GCGAACCTCGC ((((...)))), the folding enthalpy in data set [1] was -74.1 kJ/mol. Besides, in data set [2], the Tm turned out to be 46 °C.

With GCGAACGAAAGTTGACGC ((((((....)))..))), in data set [1], the folding enthalpy was -96.3 kJ/mol. Moreover, in data set [2], the Tm worked out at 44.1 °C.

As for GCGAACGATCGC ((((....)))), the folding enthalpy in data set [1] is -88.1 kJ/mol. For the same sequence, in data set [2], the Tm came out at 41.1 °C.

Take GCGAACGCTCGC ((((....)))): in data set [1], the folding enthalpy was -51.2 kJ/mol. For the same sequence, in data set [2], the Tm turned out to be 59.6 °C.

Consider GCGAACGGAAACACTCGC ((((..(....)..)))), for which, in data set [1], the folding enthalpy is -91.8 kJ/mol. For the same sequence, in data set [2], the Tm was determined as 32.3 °C.

As to GCGAACGGAAACGTCCGC (((.(((....))).))), in data set [1], the folding enthalpy was -168 kJ/mol. Moreover, the Tm in data set [2] worked out at 54.6 °C.

On to GCGAACGTTCGC ((((....)))), for which the folding enthalpy in data set [1] is -165 kJ/mol. For the same sequence, the Tm in data set [2] was found to be 55.8 °C.

As for GCGAACTATCGC ((((....)))), the folding enthalpy in data set [1] is -86.2 kJ/mol. In addition, the Tm in data set [2] was 45.4 °C.

On to GCGAAGACGAAAGTCCGC (((..(((....)))))), for which the folding enthalpy in data set [1] is -134 kJ/mol. For the same sequence, the Tm in data set [2] stood at 52.4 °C.

For GCGAAGCCGAAAGGCCGC (((..(((....)))))), in data set [1], the folding enthalpy was -84.4 kJ/mol. Besides, the Tm in data set [2] came to 58.8 °C.

Consider GCGAAGCGAAAGCACCGC (((..((....))..))), for which the folding enthalpy in data set [1] was -41.5 kJ/mol. In addition, the Tm in data set [2] was 43.8 °C.

As for GCGAAGCGAAAGCATGGC ((.(.((....)).).)), in data set [1], the folding enthalpy was -21.2 kJ/mol. Also, the Tm in data set [2] was 40 °C.

For GCGAAGCGAAAGCATTGC ((.(.((....)).).)), the folding enthalpy in data set [1] is -30.4 kJ/mol. Besides, the Tm in data set [2] turned out to be 39.1 °C.

On to GCGAAGCGAAAGCCTCGC ((((.((....)).)))), for which the folding enthalpy in data set [1] was -77.4 kJ/mol. Moreover, the Tm in data set [2] amounted to 57.8 °C.

On to GCGAAGCGAAAGCCTGGC ((.(.((....)).).)), for which the folding enthalpy in data set [1] is -23.3 kJ/mol. The Tm in data set [2] worked out at 34.1 °C.

Turning to GCGAAGCGAAAGCTTTGC ((.((((....)))).)), in data set [1], the folding enthalpy is -93.5 kJ/mol. Moreover, in data set [2], the Tm came out at 62.6 °C.

Consider GCGAAGGCGAAAGCCCGC (((..(((....)))))), for which the folding enthalpy in data set [1] is -76.3 kJ/mol. Also, the Tm in data set [2] is 59.5 °C.

Take GCGAAGTATCGC ((((....)))): the folding enthalpy in data set [1] is -60 kJ/mol. Also, the Tm in data set [2] came out at 46.2 °C.

As for GCGAAGTGTCGC ((((....)))), in data set [1], the folding enthalpy was -58 kJ/mol. Besides, the Tm in data set [2] stood at 49.6 °C.

With GCGAATATTCGC ((((....)))), the folding enthalpy in data set [1] is -140 kJ/mol. In addition, in data set [2], the Tm was found to be 50.7 °C.
